The source made the active and inactive calls. No cut-off for these calls is given here.
Columns and labels:
Mus musculus [1] = assay: Behavioral toxicity in po dosed albino Icem-CET (SPF Caw) mouse assessed as positional passivity by Irwin's test; format: organism-based; details: in vivo
Mus musculus [2] = assay: Behavioral toxicity in po dosed albino Icem-CET (SPF Caw) mouse assessed as reduction in locomotor activity by Irwin's test; format: organism-based; details: in vivo
Mus musculus [3] = assay: Behavioral toxicity in po dosed albino Icem-CET (SPF Caw) mouse assessed as tremors by Irwin's test; format: organism-based; details: in vivo
Mus musculus [4] = assay: Toxicity in po dosed albino Icem-CET (SPF Caw) mouse assessed as clonic type convulsion by Irwin's test; format: organism-based; details: in vivo
Summary of the method: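 Irwin test in fasted (9 h) male Icem-CET (SPF Caw) mice, 17-22 g. Oral gavage of a 0.5% Methocel suspension at screening doses of 25-800 mg/kg. Clonic-type convulsions were scored as the minimum effective dose.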

Mus musculus [5] = assay: Anticonvulsant activity in albino Icem-CET (SPF Caw) mouse assessed as inhibition of pentylenetetrazole-induced maximal extensor seizures at 100 mg/kg, po administered 30 mins prior challenge; format: functional, organism-based; set-up: dose 100 mg/kg
Summary of the method: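 Single-dose screen at 100 mg/kg by gavage in 0.5% Methocel in fasted male Icem-CET (SPF Caw) mice, 17-22 g. Dosing was 30 min before pentylenetetrazole 130 mg/kg ip, and prevention of maximal extensor seizures was scored.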

Mus musculus [6] = assay: Toxicity in po dosed albino Icem-CET (SPF Caw) mouse assessed as impairment of pinna by Irwin's test; format: organism-based; details: in vivo
[7] = Behavioral toxicity in po dosed albino Icem-CET (SPF Caw) mouse measured up to 7 days by Irwin's test; format: organism-based; details: in vivo
Mus musculus [8] = assay: Toxicity in po dosed albino Icem-CET (SPF Caw) mouse assessed as impairment of corneal reflexes by Irwin's test; format: organism-based, Cornea; details: in vivo
Mus musculus [9] = assay: Behavioral toxicity in albino Icem-CET (SPF Caw) mouse assessed as positional passivity at 25 to 800 mg/kg, po by Irwin's test; format: organism-based; set-up: dose 25-800 mg/kg, route oral; details: in vivo
Mus musculus [10] = assay: Anticonvulsant activity in po dosed albino Icem-CET (SPF Caw) mouse assessed as inhibition of pentylenetetrazole-induced maximal extensor seizures compound administered 30 mins prior challenge; format: functional
Summary of the method: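 Pentylenetetrazole antagonism in male Icem-CET (SPF Caw) mice, 17-22 g, fasted 9 h. Compound in 0.5% Methocel was given by gavage (0.2 ml/10 g) at 4-5 doses, 20 mice per dose, 30 min before pentylenetetrazole 130 mg/kg ip. Prevention of maximal extensor seizures was scored. ED50 was calculated by probit analysis, with fiducial limits at p = 0.05.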

Mus musculus [11] = assay: Behavioral toxicity in albino Icem-CET (SPF Caw) mouse assessed as clonic type convulsion at 25 to 800 mg/kg, po by Irwin's test; format: organism-based; set-up: dose 25-800 mg/kg, route oral; details: in vivo
Mus musculus [12] = assay: Behavioral toxicity in albino Icem-CET (SPF Caw) mouse assessed as tremors at 25 to 800 mg/kg, po by Irwin's test; format: organism-based; set-up: dose 25-800 mg/kg, route oral; details: in vivo

SMILES	ED50 (Mus musculus [1])	ED50 (Mus musculus [2])	ED50 (Mus musculus [3])	MED (Mus musculus [4])	Activity (Mus musculus [5])	Activity (Mus musculus [6])	LD50 at 168 h [7]	Activity (Mus musculus [8])	Activity (Mus musculus [9])	ED50 (Mus musculus [10])	Activity (Mus musculus [11])	Activity (Mus musculus [12])
C=CCNC(=O)/C(C)=C(/C)c1ccc(F)cc1	300 mg/kg	270 mg/kg	250 mg/kg	800 mg/kg	inactive	Toxic	400 mg/kg	Toxic				
C=CCNC(=O)/C(C)=C(/C)c1ccccc1		550 mg/kg	400 mg/kg	400 mg/kg	inactive		600 mg/kg		Non-toxic			
C=CCNC(=O)/C(C)=C(\C)c1ccc(Br)cc1	500 mg/kg	120 mg/kg	500 mg/kg				600 mg/kg			33.7 mg/kg		
C/C(C(=O)NC1CC1)=C(/C)c1ccc(F)cc1	200 mg/kg	110 mg/kg	70 mg/kg			Toxic	300 mg/kg	Toxic		25 mg/kg		
C=CCNC(=O)/C(C)=C(\C)c1ccc(C)cc1	170 mg/kg	100 mg/kg	150 mg/kg				600 mg/kg			78 mg/kg		
C/C(C(=O)NC1CC1)=C(/C)c1ccc(C)cc1	300 mg/kg	110 mg/kg	150 mg/kg		inactive		> 800 mg/kg					
C#CCNC(=O)/C(C)=C(\C)c1cc(OC)c(OC)c(OC)c1	300 mg/kg	160 mg/kg	150 mg/kg				500 mg/kg			53.1 mg/kg		
COc1cc(/C(C)=C(\C)C(=O)NC2CC2)cc(OC)c1OC	> 800 mg/kg	320 mg/kg	> 800 mg/kg		inactive		> 800 mg/kg					
C=CCNC(=O)/C(C)=C(\C)c1ccc(F)cc1	150 mg/kg	70 mg/kg	130 mg/kg			Toxic	400 mg/kg	Toxic		40.2 mg/kg		
C#CCNC(=O)/C(C)=C(\C)c1ccc(F)cc1	200 mg/kg	100 mg/kg	100 mg/kg			Toxic	240 mg/kg	Toxic		22.8 mg/kg		
COc1ccc(/C(C)=C(\C)C(=O)NC2CC2)cc1	300 mg/kg	250 mg/kg	250 mg/kg		inactive		> 800 mg/kg					
COc1ccc(/C(C)=C(/C)C(=O)NC2CC2)cc1		300 mg/kg	300 mg/kg	400 mg/kg	inactive		450 mg/kg		Non-toxic			
C=CCNC(=O)/C(C)=C(\C)c1ccc(Cl)cc1	90 mg/kg	70 mg/kg	70 mg/kg				300 mg/kg					
C=CCNC(=O)/C(C)=C(\C)c1cc(OC)c(OC)c(OC)c1	280 mg/kg	110 mg/kg	190 mg/kg		inactive		600 mg/kg					
C=CCNC(=O)/C(C)=C(/C)c1ccc(OC)cc1		280 mg/kg	400 mg/kg	400 mg/kg	inactive		400 mg/kg		Non-toxic			
C#CCNC(=O)/C(C)=C(\C)c1ccc(OC)cc1	400 mg/kg	150 mg/kg	150 mg/kg				> 800 mg/kg			112 mg/kg		
C=CCNC(=O)/C(C)=C(\C)c1ccc(OC)cc1	300 mg/kg	200 mg/kg	300 mg/kg		inactive		> 800 mg/kg					
C#CCNC(=O)/C(C)=C(\C)c1ccccc1	400 mg/kg	150 mg/kg	150 mg/kg				300 mg/kg			45.3 mg/kg		
C=CCNC(=O)/C(C)=C(\C)c1ccccc1	300 mg/kg	130 mg/kg	250 mg/kg				550 mg/kg					
C/C(C(=O)NC1CC1)=C(\C)c1ccc(Cl)cc1		170 mg/kg	600 mg/kg				450 mg/kg		Non-toxic		Non-toxic	
C=CCNC(=O)/C(C)=C(/C)c1ccc(Cl)cc1	280 mg/kg	180 mg/kg	400 mg/kg	400 mg/kg	inactive		600 mg/kg					
C/C(C(=O)NC1CC1)=C(/C)c1ccc(Cl)cc1	> 800 mg/kg	350 mg/kg	150 mg/kg				300 mg/kg					
C/C(C(=O)NC1CC1)=C(\C)c1ccccc1		400 mg/kg	300 mg/kg	400 mg/kg	inactive		600 mg/kg		Non-toxic			
C/C(C(=O)NC1CC1)=C(\C)c1ccc(Br)cc1	450 mg/kg	300 mg/kg					600 mg/kg				Non-toxic	Non-toxic
C/C(C(=O)NC1CC1)=C(/C)c1ccccc1	250 mg/kg	100 mg/kg	150 mg/kg				500 mg/kg					
C/C(C(=O)NC1CC1)=C(\C)c1ccc(C)cc1	500 mg/kg	280 mg/kg			inactive		> 800 mg/kg				Non-toxic	Non-toxic
C=CCNC(=O)/C(C)=C(/C)c1ccc(C)cc1		280 mg/kg	400 mg/kg	400 mg/kg	inactive		> 800 mg/kg		Non-toxic			
C#CCNC(=O)/C(C)=C(\C)c1ccc(Br)cc1	500 mg/kg	180 mg/kg	150 mg/kg				300 mg/kg			18.4 mg/kg		
C#CCNC(=O)/C(C)=C(\C)c1ccc(C)cc1	200 mg/kg	120 mg/kg	150 mg/kg				> 800 mg/kg			86.4 mg/kg		

— ChEMBL document CHEMBL3272207, “Structure-activity relationship in cinnamamides. 2. Synthesis and pharmacological evaluation of some (E)- and (Z)-N-alkyl-alpha, beta-dimethylcinnamamides substituted on the phenyl group” (J Med Chem, 1977)
